Measured values from ChEMBL document CHEMBL3244215, “Fluorinated pyrimidine nucleosides. 3. Synthesis and antitumor activity of a series of 5'-deoxy-5-fluoropyrimidine nucleosides” (J Med Chem, 1979).
Active and inactive are the calls of the source. The rule behind the calls is not given here.

How the values were obtained:
Sarcoma-180 [1] = assay: Antitumor activity against mouse Sarcoma 180 cells allografted in CD1 mouse at 100 mg/kg, ip qd administered shortly post implantation continued for 8 days relative to vehicle-treated control; type: functional, organism-based; design: dose 100 mg/kg
Outline: (§1)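 Compounds dissolved or suspended in H2O, given ip as 1.0 mL shortly after tumor implantation, then daily to eight doses in total. Mice killed 8 days after implantation; tumors excised and weighed. Mean tumor weight of treated mice (T) compared with that of H2O-treated controls (C), expressed as C/T index.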

Sarcoma-180 [2] = assay: Antitumor activity against mouse Sarcoma 180 cells allografted in CD1 mouse at 3.12 to 800 mg/kg, ip qd administered shortly post implantation for 8 days relative to vehicle-treated control; type: functional, organism-based
Sarcoma-180 [3] = assay: Antitumor activity against mouse Sarcoma 180 cells allografted in CD1 mouse at 50 mg/kg, ip qd administered shortly post implantation continued for 8 days relative to vehicle-treated control; type: functional, organism-based; design: dose 50 mg/kg; outline: as §1
Mus musculus [4] = assay: Toxicity in mouse in po dosed CD1 mouse assessed as leukopenia administered once daily starting shortly post implantation continued for 8 days relative to vehicle-treated control; type: organism-based; conditions: in vivo, 192 h
Mus musculus [5] = assay: Toxicity in mouse in po dosed CD1 mouse assessed as change in body weight administered once daily starting shortly post implantation continued for 8 days relative to vehicle-treated control; type: organism-based; conditions: in vivo, 192 h
Sarcoma-180 [6] = assay: Antitumor activity against mouse Sarcoma 180 cells allografted in CD1 mouse at 200 mg/kg, ip qd administered shortly post implantation continued for 8 days relative to vehicle-treated control; type: functional, organism-based; design: dose 200 mg/kg; outline: as §1
Sarcoma-180 [7] = assay: Antitumor activity against mouse Sarcoma 180 cells allografted in CD1 mouse at 25 mg/kg, ip qd administered shortly post implantation continued for 8 days relative to vehicle-treated control; type: functional, organism-based; design: dose 25 mg/kg; outline: as §1
Sarcoma-180 [8] = assay: Antitumor activity against mouse Sarcoma 180 cells allografted in CD1 mouse at 12.5 mg/kg, ip qd administered shortly post implantation continued for 8 days relative to vehicle-treated control; type: functional, organism-based; design: dose 12.5 mg/kg; outline: as §1
Sarcoma-180 [9] = assay: Antitumor activity against mouse Sarcoma 180 cells allografted in CD1 mouse at 40 mg/kg, ip qd administered shortly post implantation continued for 8 days relative to vehicle-treated control; type: functional, organism-based; design: dose 40 mg/kg; outline: as §1
Sarcoma-180 [10] = assay: Antitumor activity against mouse Sarcoma 180 cells allografted in CD1 mouse at 20 mg/kg, ip qd administered shortly post implantation continued for 8 days relative to vehicle-treated control; type: functional, organism-based; design: dose 20 mg/kg; outline: as §1

Structure (SMILES) | Activity (Sarcoma-180 [1]) | Activity (Sarcoma-180 [6]) | further results
C[C@H]1O[C@@H](n2cc(F)c(=O)[nH]c2=O)[C@@H](O)[C@@H]1O | inactive | – | –
C[C@H]1O[C@@H](n2cc(F)c(=O)[nH]c2=O)[C@H](O)[C@@H]1O [DOXIFLURIDINE] | Active | Active | Activity (Sarcoma-180 [2]): Active; Activity (Sarcoma-180 [3]): Active; Activity (Mus musculus [4]): Toxic; Activity (Mus musculus [5]): Toxic; Activity (Sarcoma-180 [7]): Active; Activity (Sarcoma-180 [8]): inactive
C[C@H]1O[C@@H](n2cc(F)c(=O)[nH]c2=O)[C@@H]2OC(C)(C)O[C@@H]21 | – | inactive | –
O=c1[nH]c(=O)n([C@H]2C[C@H](O)[C@@H](CO)O2)cc1F [FLOXURIDINE] | – | – | Activity (Mus musculus [4]): Toxic; Activity (Mus musculus [5]): Toxic
C[C@H]1O[C@@H]2[C@@H](Oc3nc(=O)c(F)cn32)[C@@H]1O | – | inactive | –
C[C@H]1O[C@@H](n2cc(F)c(N)nc2=O)[C@H]2O[C@H]21 | – | inactive | –
C[C@H]1O[C@@H](n2cc(F)c(=O)[nH]c2=O)[C@@H](O)[C@H]1O | inactive | – | –
C[C@H]1O[C@@H](n2ccc(=O)[nH]c2=O)[C@H](O)[C@@H]1O | – | inactive | –
C[C@H]1O[C@@H](n2ccc(N)nc2=O)[C@H](O)[C@@H]1O | – | inactive | –
C=C1O[C@@H](n2cc(F)c(=O)[nH]c2=O)[C@H](O)[C@@H]1O | inactive | – | –
C[C@@H]1O[C@@H](n2cc(F)c(=O)[nH]c2=O)[C@H](O)[C@@H]1O | inactive | – | –
C[C@H]1O[C@@H]2[C@@H](Oc3nc(N)c(F)c[n+]32)[C@@H]1O | Active | Active | Activity (Sarcoma-180 [9]): Active; Activity (Sarcoma-180 [10]): inactive
C[C@H]1O[C@@H](n2cc(F)c(N)nc2=O)[C@@H](O)[C@@H]1O | inactive | – | –
C[C@H]1O[C@@H](n2cc(F)c(N)nc2=O)[C@H](O)[C@@H]1O | Active | Active | Activity (Sarcoma-180 [3]): Active; Activity (Sarcoma-180 [7]): Active; Activity (Sarcoma-180 [8]): inactive
